Bioassay records from PubChem.
SENP1 FRET inh – human SENP1 catalytic domain inhibitors, primary screen, biochemical, FRET, uHTS. inhibition, % at 10 µM. 0.21% of 360,000 active. recombinant SENP1 catalytic domain, CyPet-SUMO1-YPet FRET cleavage. Sentrin-specific protease 1 (Homo sapiens), Q9P0U3;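 active = inhibition at least 30% at 10 µM, raw YFP signal under a set limit, fluorescence ratio 0.5 to 1.5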;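 also: 0% = enzyme with DMSO and 100% = no enzyme wells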
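Test system: hSENP1 catalytic domain, recombinant; Amount: 20 pM final SENP1 enzyme; Medium: Tris pH 8 buffer plus EDTA, NaCl, BME, BSA, NP40, catalase; Schedule: 50 min enzyme reaction, room temperature, light-protected; Technique: FRET fluorescence in CFP and YFP emission channels; Controls: no-enzyme wells low, DMSO-plus-enzyme wells high control.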
CSN deneddyl inh – inhibitors of CSN-mediated cullin deneddylation, primary screen, biochemical, fluorescence polarization, uHTS. COP9 signalosome complex subunit 5 (Homo sapiens), Q92905. AID 651999, 2013. Purified CSN, SCF-Nedd8-OG deneddylation. inhibition, % at 12.5 µM. 0.38% of 360,000 active;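 active = pattern-corrected inhibition above about 35%, with an unprinted fluorescence ratio check between 0.5 and 1.5, limit read from the data, passing the limit was not always enough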;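 also: 0% = enzyme with substrate and 100% = substrate without enzyme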
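test system = HEK293T-derived human Csn5 enzyme | amount = 0.24 nM Csn5 enzyme, final concentration | medium = Tris/NaCl/DTT buffer, pH 7.5 | schedule = 90 min reaction at room temperature | signal = FP | evaluation = inhibition of Csn5 cleavage, % | compound dosing = single dose of 12.5 µM compound with 0.25% DMSO | probe or stimulus = 10 nM SCFSkp2-Nedd8OG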
HNF4A DNA FP – change in binding of human HNF4A to DNA, primary screen, biochemical, fluorescence polarization, FITC-DNA; Hepatocyte nuclear factor 4-alpha (Homo sapiens), P41235; 1 h; 0.3% of 360,000 active; activity change, % at 10 µM; in the data active = activity change above about 30%, passing the limit was not always enough
Target sequence (P41235 whole entry, looked up): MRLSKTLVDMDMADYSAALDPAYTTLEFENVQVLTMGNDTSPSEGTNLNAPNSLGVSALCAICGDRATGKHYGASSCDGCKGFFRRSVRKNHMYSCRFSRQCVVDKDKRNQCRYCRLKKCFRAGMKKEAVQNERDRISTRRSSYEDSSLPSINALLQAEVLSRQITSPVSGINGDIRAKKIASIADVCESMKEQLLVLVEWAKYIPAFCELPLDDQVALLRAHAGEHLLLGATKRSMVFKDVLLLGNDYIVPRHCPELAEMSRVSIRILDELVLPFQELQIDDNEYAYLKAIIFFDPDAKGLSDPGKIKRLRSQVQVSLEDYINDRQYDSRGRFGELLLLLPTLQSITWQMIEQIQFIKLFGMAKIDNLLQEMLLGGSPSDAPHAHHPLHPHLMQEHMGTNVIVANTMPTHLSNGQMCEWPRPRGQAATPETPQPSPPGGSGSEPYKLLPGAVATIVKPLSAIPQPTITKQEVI
ATG4B inh – ATG4B protease inhibitors, primary screen, biochemical, fluorescence, uHTS. Cysteine protease ATG4B (Homo sapiens), Q9Y4P1. ATG4B cleavage of LC3-PLA2, NBD-HPC fluorescence, 1 h. inhibition, % at 8.33 µM. 0.51% of 340,000 active
TPT1 inh – Candida albicans TPT1 enzyme inhibitors, primary screen, biochemical, fluorescence polarization | inhibition, % at 5 µM | 0.81% of 300,000 active | recombinant caTPT1, FP RNA substrate dephosphorylation | tRNA 2'-phosphotransferase TPT1 (Candida albicans SC5314);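 active = inhibition above the mean of all tested compounds plus 3 SD, set per screening campaign, cut at about 24% in these data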;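 also: plate controls were DMSO alone for no effect and ferristatin control at 100 nM for full effect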
Rpn11 block – Rpn11 (PSMD14) deubiquitinase inhibitors, primary screen, biochemical, fluorescence polarization, uHTS | 26S proteasome non-ATPase regulatory subunit 14 (Homo sapiens), O00487 | human 26S proteasome, Ub4-pepOG fluorescence polarization; 20S core pre-blocked with epoxomicin | inhibition, % at 20 µM | 0.59% of 360,000 active;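 active = inhibition at 20 µM, scaled to each plate's controls, above about 33%, limit read from the data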
caTPT1 confirm – Candida albicans TPT1 inhibitors, confirmation, biochemical, fluorescence polarization, triplicate; inhibition, % at 5 µM; recombinant caTPT1, RNase T1 coupled; AID 2149, 2009; shares compounds with TPT1 inh; 74% of 2,400 active;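 active = inhibition above the primary screen limit, the mean inhibition of all tested compounds plus 3 SD, cut at about 25% in these data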
RNase T1 counter – RNase T1 inhibitors, counter-screen for TPT1 inhibitor project, biochemical, fluorescence polarization | shares compounds with TPT1 inh | RNase T1 cleavage, 1536-well | inhibition, % at 5 µM | 83% of 2,400 active;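 active = inhibition above the solvent-only control well mean plus 3 SD, limit set per screening run, cut at about 23% in these data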;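 also: plate controls were DMSO wells with enzyme for no effect and wells without RNase T1 for full effect; inhibitors block cleavage so intact labeled substrate keeps polarization high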
Target sequence (P00651 whole entry, looked up): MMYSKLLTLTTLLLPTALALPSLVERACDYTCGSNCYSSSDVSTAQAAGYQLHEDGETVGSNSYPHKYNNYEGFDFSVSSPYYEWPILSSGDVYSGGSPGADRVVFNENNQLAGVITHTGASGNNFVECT
ATG4B confirm – ATG4B protease inhibitors, retest, confirmation, biochemical, fluorescence, single concentration; shares compounds with ATG4B inh; ATG4B protease fluorescent substrate cleavage assay; inhibition, % at 8.33 µM; 92% of 320 active; AID 504757, 2011; in the data active = inhibition above about 39%
PLA2 ctr – PLA2 enzyme inhibition, counter-screen for ATG4B inhibitor project, biochemical, single concentration, uHTS hits; shares compounds with ATG4B inh; purified PLA2, NBD-C6-HPC fluorescence, 45 min; inhibition, % at 8.33 µM; 66% of 1,600 active; AID 588402, 2011; in the data active = inhibition above about 50%
Target sequence (P04054 whole entry, looked up): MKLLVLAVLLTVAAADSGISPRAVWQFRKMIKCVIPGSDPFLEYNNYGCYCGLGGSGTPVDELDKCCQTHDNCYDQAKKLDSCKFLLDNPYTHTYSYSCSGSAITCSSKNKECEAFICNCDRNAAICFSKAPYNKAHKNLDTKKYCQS
Rpn11 confirm – Rpn11 (PSMD14) deubiquitinase inhibitors, confirmation, biochemical, fluorescence polarization, single concentration; shares compounds with Rpn11 block; purified human 26S proteasome, Ub4-pepOG fluorescence polarization; proteasome pretreated with epoxomicin; inhibition, % at 20 µM; 29% of 1,900 active; AID 602318, 2012
MMP-2 counter-1 – MMP-2 enzyme inhibition, confirmation, counter-screen for RPN11 inhibitor project, biochemical, fluorescence, single concentration; shares compounds with Rpn11 block; recombinant MMP-2, FRET peptide cleavage fluorescence; inhibition, % at 20 µM; 4% of 1,900 active; AID 602330, 2012;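 also: human MMP-2 activated beforehand with APMA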
Thrombin FP – bovine thrombin protease inhibition, confirmation, counter-screen for Rpn11 inhibitor project, biochemical, fluorescence polarization, single concentration | AID 602333, 2012 | inhibition, % at 20 µM | shares compounds with Rpn11 block | 13% of 1,900 active | bovine thrombin cleavage of Ub4-pepOG;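 active = mean inhibition at least 40% at 20 µM, or signal 3 deviations below plate average, so some actives read negative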;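 also: plate controls were thrombin with DMSO for no effect and buffer wells lacking thrombin for full effect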
CSN5 deneddyl – Csn5 deneddylation inhibitors, confirmation, biochemical, fluorescence polarization, single concentration, SCF-Nedd8OG substrate; inhibition, % at 16.6 µM; shares compounds with CSN deneddyl inh; Csn5 deneddylation of SCF-Nedd8OG, 90 min; 62% of 540 active; in the data active = inhibition above about 50%;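 also: 0% = DMSO with enzyme and 100% = no enzyme wells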
MMP-2 counter-2 – MMP-2 protease inhibition counter-screen, confirmation, counter-screen for CSN deneddylation inhibitor project, biochemical, fluorescence, single concentration; AID 720655, 2013; inhibition, % at 16.6 µM; 33% of 540 active; recombinant MMP-2, FRET substrate fluorescence, 60 min; shares compounds with CSN deneddyl inh;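 active = corrected plate-normalized z-score of 5 or more, or -5 or less, or inhibition of 15% or more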;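 also: plate controls were DMSO wells with enzyme for no effect and buffer wells lacking MMP-2 for full effect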
Thrombin counter – blocks bovine thrombin in a CSN deneddylation counter-screen; inhibition, % at 16.6 µM; AID 720656; 49% of 540 active; bovine thrombin cleavage of Ub4-pepOG, fluorescence polarization; shares compounds with CSN deneddyl inh;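 active = inhibition at or above a set limit, with a fluorescence interference ratio between 0.5 and a set maximum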
Numbers without * were called inactive; · = no result shown; + = active, no number. The list is not random: actives were taken first. Their share in the collection is about 2%. Rule as the data show it, unless noted: active = inhibition above about 40%; inactive = the rest.

SMILES	SENP1 FRET inh	CSN deneddyl inh	HNF4A DNA FP	ATG4B inh	TPT1 inh	Rpn11 block	caTPT1 confirm	RNase T1 counter	CSN5 deneddyl	MMP-2 counter-2	Thrombin counter	others
CCc1noc(C)c1C(=O)N(CC)CC(=O)NCc1ccc(F)cc1	3.4	0.0	-0.1	·	·	2.0	·	·	·	·	·
CCN(CC)c1ccc(/C=C2\CCC(/C=N/NC(=O)c3ccc(=O)n(C)c3)=C2N2CCOCC2)cc1	-25.3	69.3*	119.3	-13.1	116.6*	·	112.9*	111.6*	49.8	-32.5*	37.1*
N#Cc1ccc(C(=O)Nc2cc(S(=O)(=O)Nc3ccc(Cl)cc3)ccc2N2CCCCC2)cc1	10.4	-5.1	0.2	-12.0	3.6	13.9	·	·	·	·	·
COc1ccc(/C=C2\C(=O)NC(=S)N2C(=O)c2ccc(F)cc2)cc1	-27.3	65.0*	72.5*	29.3	148.3*	+	155.7*	145.2*	·	-38.4*	-52.8	Rpn11 confirm=+;MMP-2 counter-1=12.4;Thrombin FP=+
CC(C)C[C@H]1CNC(=O)C(=O)N1CC1CCN(CCc2ccc(-c3ccccc3)cc2)CC1	1.8	-3.7	-0.8	·	·	2.9	·	·	·	·	·
NS(=O)(=O)c1cc(C(=O)NC2CCSc3ccccc32)ccc1Cl (stereo not given)	-0.4	64.3*	-76.6	54.2*	53.7*	106.4*	67.2*	3.3	20.8	13.4	49.3*	ATG4B confirm=42.6*;PLA2 ctr=24.8;Rpn11 confirm=97.8*;MMP-2 counter-1=21.7;Thrombin FP=60.5*
O=C(Nc1nnc(SCc2ccccc2Cl)s1)C1COc2ccccc2O1 (stereo not given)	1.8	-1.4	1.7	40.0	-2.4	-7.4	·	·	·	·	·
CCOc1cccc(/C=C2/NC(=O)N(CC(=O)Nc3cccc(C)c3)C2=O)c1O	24.6	5.9	0.2	0.0	-2.6	-3.4	·	·	·	·	·
O=[N+]([O-])c1ccc(N/N=C/c2c[nH]c3ccccc23)c(S(=O)(=O)Nc2ccc(Cl)cc2)c1	-17.2	38.5*	64.8*	42.3*	36.5*	·	106.5*	107.6*	81.7*	6.8	12.1	PLA2 ctr=52.8*
CCN1C(=O)/C(=C/C=C2\N(CC)c3cc(S(=O)(=O)N(C)C)ccc3N2c2ccccc2)SC1=S	100.7	74.5*	133.2	3.0	135.7*	·	94.1*	93.7*	63.5*	-6.2	34.2*
CCN(CC(=O)Nc1ccc(NC(C)=O)cc1)C(=O)c1cc([N+](=O)[O-])ccc1Sc1ccc(Cl)cc1	12.0	-2.9	1.2	-50.5	·	-0.7	·	·	·	·	·
O=C1/C(=C/c2ccc(O)cc2)SC(=S)N1CC1CCCO1 (stereo not given)	45.8	93.8*	91.1*	15.4	74.9*	·	80.8*	82.9*	44.4	-22.1	46.0
O=c1oc(/C=C/c2ccc([N+](=O)[O-])s2)nc2ccccc12	-25.9	50.0*	9.4	-4.1	59.8*	80.6*	58.5*	70.5*	189.4*	0.9	25.1*
O=C(N/N=C/c1c(O)ccc2ccccc12)c1ccc(Br)o1	-23.2	37.2*	12.6	2.5	38.6*	37.3	50.6*	55.7*	65.9*	11.5	6.1
N#Cc1c(NC(=O)/C=C/C(=O)O)sc2c1CCN(Cc1ccccc1)C2	-18.3	41.6*	25.5	0.6	122.3*	·	60.6*	71.7*	40.3	2.4	45.6*
COc1ccccc1N1C(=N)S/C(=C\c2ccc(-c3ccccc3C(=O)O)o2)C1=O	-26.7	35.5*	15.1	12.2	56.7*	69.5*	75.8*	86.8*	59.5*	8.0	31.0*	Rpn11 confirm=73.9*;MMP-2 counter-1=23.8;Thrombin FP=47.4*
FC(F)(F)C(F)(F)C(F)(F)c1nc2nc(Cl)c(Cl)nc2[nH]1	-129.0	2.1	-10.0	·	·	-22.9	·	·	·	·	·
Cc1ccsc1/C=C1\Oc2cc(O)ccc2C1=O	-28.2	-41.3	-47.9	·	·	-33.6	·	·	·	·	·
